Assay results from ChEMBL document CHEMBL1135717, “Minor groove DNA binders as antimicrobial agents. 1. Pyrrole tetraamides are potent antibacterials against vancomycin resistant Enterococci [corrected] and methicillin resistant Staphylococcus aureus” (J Med Chem, 2002).
Values after ≈ are worked out from the molar mass of the structure shown.

What was measured:
[1] = system: Nucleic Acid; test: DNA binding measured as Changes in the DNA melting temperature of an AT-rich dodecamer (CGATTATTAAGC) (GCTTAATAATCG) upon binding of an equimolar amount of compound; format: nucleic-acid assay
Method in brief: (§1)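 Melting monitored by UV absorbance at 260 nm in 10 mM HEPES pH 7.2, 0.1 mM EDTA, 50 mM NaCl. 12-bp AT-rich oligo at 5 μM mixed with compound at equimolar ratio. Temperature ramped 15 to 95 °C at 0.2 °C/min. Tm by derivative method, checked by hyperchromicity. ΔTm is Tm with compound minus Tm without. At least duplicate.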

[2] = system: Enterococcus; test: In vitro antimicrobial activity against Vancomycin resistant enterococcus strain BM4147; format: functional
Method in brief: (§2)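 Broth microdilution MIC per NCCLS M7-A4. Compounds dissolved fresh in DMSO as 10 mM stock, then diluted in BHI medium for VRE (BM4147, UCD3) or Mueller-Hinton medium for MRSA. Seven 1:2 serial dilutions gave test concentrations of 45.5 to 0.7 μM. MIC read by visual inspection of wells after 2 days.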

[3] = system: Enterococcus; test: In vitro antimicrobial activity against Vancomycin resistant enterococcus strain UCD-3; format: functional; method in brief: as §2
[4] = system: Staphylococcus aureus; test: In vitro antimicrobial activity against Methicillin resistant Staphylococcus aureus; format: functional; method in brief: as §2
[5] = Toxicity assessed in human T-cells using a colorimetric cell proliferation assay.; format: cell-based
Method in brief: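 CCRF-CEM human leukemia T-cells in RPMI-1640 with 10% FBS and gentamicin 0.1 mg/mL, seeded at 4 × 10^4 cells/well. Compound added at start at 50, 25, 12.5 and 6.3 μM. WST-1 cleavage read by absorbance at 440 nm at 24, 48 and 72 h. Value reported as lowest % of no-compound control, typically 72 h at 50 μM. At least triplicate.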

[6] = system: Nucleic Acid; test: Changes in the DNA melting temperature of an AT-rich dodecamer (CGATTATTAAGC) (GCTTAATAATCG) upon binding of an equimolar amount of compound; format: nucleic-acid assay; method in brief: as §1

Row | SMILES | ΔTm [1] [°C] | MIC [2] [µM] | MIC [3] [µM] | MIC [4] [µM] | NCC [5] [%] | ΔTm [6]
1 | CC(C)CCn1cc(NC(=O)c2ccc(C(=O)Nc3cc(C(=O)NCCC(=N)N)n(CCC(C)C)c3)nc2)cc1C(=O)NCCC(=N)N | 25 | 0.7 (≈ 0.463 µg/mL) | 1.4 (≈ 0.927 µg/mL) | 1.4 (≈ 0.927 µg/mL) | 3 | 
2 | CC(C)CCn1cc(NC(=O)c2ccc(C(=O)Nc3cc(C(=O)NCCC(=N)N)n(CCC(C)C)c3)c3ccccc23)cc1C(=O)NCCC(=N)N | 20 | 2.8 (≈ 1.99 µg/mL) | 5.7 (≈ 4.05 µg/mL) | 2.8 (≈ 1.99 µg/mL) | 15 | 
3 | Cc1cc(C(=O)Nc2cc(C(=O)NCCC(=N)N)n(CCC(C)C)c2)ccc1C(=O)Nc1cc(C(=O)NCCC(=N)N)n(CCC(C)C)c1 | 24 | 1.4 (≈ 0.945 µg/mL) | 1.4 (≈ 0.945 µg/mL) | 0.7 (≈ 0.472 µg/mL) | 38 | 
4 | CC(C)CCn1cc(NC(=O)c2ccc(C(=O)Nc3cc(C(=O)NCCN=C(N)N)n(CCC(C)C)c3)cc2)cc1C(=O)NCCN=C(N)N | 25 | 1.4 (≈ 0.967 µg/mL) | 1.4 (≈ 0.967 µg/mL) | 0.7 (≈ 0.484 µg/mL) | 5 | 
5 | C/N=C(/CCNC(=O)c1cc(NC(=O)c2ccc(C(=O)Nc3cc(C(=O)NCC/C(=N/C)NC)n(CCC(C)C)c3)cc2)cn1CCC(C)C)NC | 26 | 1.4 (≈ 1 µg/mL) | 1.4 (≈ 1 µg/mL) | 1.4 (≈ 1 µg/mL) |  | 
6 | CNC(=N)CCNC(=O)c1cc(NC(=O)c2ccc(C(=O)Nc3cc(C(=O)NCCC(=N)NC)n(CCC(C)C)c3)cc2)cn1CCC(C)C |  |  |  |  | 78 | 
7 | Cc1cc(C(=O)Nc2cc(C(=O)NCCC(=N)N)n(CCC(C)C)c2)c(C)cc1C(=O)Nc1cc(C(=O)NCCC(=N)N)n(CCC(C)C)c1 | 12 | > 45.5 | > 45.5 | 11.4 (≈ 7.85 µg/mL) | 75 | 
8 | CC(C)CCn1cc(NC(=O)CCCCC(=O)Nc2cc(C(=O)NCCC(=N)N)n(CCC(C)C)c2)cc1C(=O)NCCC(=N)N | 10 | > 45.5 | > 45.5 | > 45.5 | 87 | 
9 | CC(C)CCn1cc(NC(=O)c2ccnc(C(=O)Nc3cc(C(=O)NCCC(=N)N)n(CCC(C)C)c3)c2)cc1C(=O)NCCC(=N)N | 11 | 22.7 (≈ 15 µg/mL) | 22.7 (≈ 15 µg/mL) | 2.8 (≈ 1.85 µg/mL) | 6 | 
10 | N=C(N)CCNC(=O)c1cc(NC(=O)c2cnc(C(=O)Nc3cc(C(=O)NCCC(=N)N)n(CC4CC4)c3)cn2)cn1CC1CC1 | 23 | 2.8 (≈ 1.77 µg/mL) | 5.7 (≈ 3.6 µg/mL) | 2.8 (≈ 1.77 µg/mL) | 90 | 
11 | N=C(N)CCNC(=O)c1cc(NC(=O)c2ccc(C(=O)Nc3cc(C(=O)NCCC(=N)N)n(CC4CC4)c3)s2)cn1CC1CC1 | 27 | 1.4 (≈ 0.889 µg/mL) | 2.8 (≈ 1.78 µg/mL) | 1.4 (≈ 0.889 µg/mL) | 65 | 
12 | CC(C)CCn1cc(NC(=O)c2ccc3cc(C(=O)Nc4cc(C(=O)NCCC(=N)N)n(CCC(C)C)c4)ccc3c2)cc1C(=O)NCCC(=N)N | 24 | > 45.5 | > 45.5 | > 45.5 | 0 | 
13 | Cc1cc(C(=O)Nc2cc(C(=O)NCCC(=N)N)n(CC3CC3)c2)ccc1C(=O)Nc1cc(C(=O)NCCC(=N)N)n(CC2CC2)c1 | 26 | 2.8 (≈ 1.8 µg/mL) | 2.8 (≈ 1.8 µg/mL) | 2.8 (≈ 1.8 µg/mL) | 87 | 
14 | CC(C)CCn1cc(NC(=O)C2=CC=C(C(=O)Nc3cc(C(=O)NCCC(=N)N)n(CCC(C)C)c3)CC2)cc1C(=O)NCCC(=N)N | 26 | 1.4 (≈ 0.928 µg/mL) | 1.4 (≈ 0.928 µg/mL) | 0.7 (≈ 0.464 µg/mL) | 23 | 
15 | Cn1cc(NC(=O)c2cc(NC(=O)c3cc(NC=O)cn3C)cn2C)cc1C(=O)NCCC(=N)N [STALLIMYCIN] |  | > 45.5 | > 45.5 | > 45.5 | 79 | 26
16 | N=C(N)CCNC(=O)c1cc(NC(=O)c2ccc(C(=O)Nc3cc(C(=O)NCCC(=N)N)n(CC4CC4)c3)cc2)cn1CC1CC1 | 28 | 2.8 (≈ 1.76 µg/mL) | 0.7 (≈ 0.44 µg/mL) | 1.4 (≈ 0.88 µg/mL) | 72 | 
